From ChEMBL document CHEMBL1140210, “In pursuit of natural product leads: synthesis and biological evaluation of 2-[3-hydroxy-2-[(3-hydroxypyridine-2-carbonyl)amino]phenyl]benzoxazole-4-carboxylic acid (A-33853) and its analogues: discovery of N-(2-benzoxazol-2-ylphenyl)benzamides as novel antileishmanial chemotypes” (J Med Chem, 2008) come the findings set out here.

Broadly, the inhibition is the relative decrease from the control value, in per cent. Low values mean little suppression, high ones strong suppression. The IC50 is the concentration that gives 50% inhibition.

Calls of active or inactive are those of the source. No cut-off for these calls is given here.

Data set [1] relates to Leishmania donovani. In words: Antileishmanial activity against Leishmania donovani MHOM/ET/67/L82 at 4.8 ug/mL. The class given is functional.
In data set [2] the test system is Leishmania donovani. In words: Antileishmanial activity against Leishmania donovani MHOM/ET/67/L82 at 0.8 ug/mL. Type of data set: functional.
The test system of another data set is Trypanosoma cruzi. In words: Antitrypanosomal activity against Trypanosoma cruzi Tulahuen C2C4 at 4.8 ug/mL. Type of data set: functional.
The next data set has as its system Plasmodium falciparum. In words: Antimalarial activity against chloroquine and pyrimethamine-resistant Plasmodium falciparum K1 at 4.8 ug/mL. Type of data set: functional.
Data set [3] relates to Leishmania donovani. In words: Antileishmanial activity against Leishmania donovani MHOM/ET/67/L82. The class given is functional, organism-based. In outline: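 Tested on axenic amastigote cultures of L. donovani strain MHOM/ET/67/L82. Activity is reported as IC50.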
The subject of a further data set is L6. In words: Cytotoxicity against rat L6 cells. The class given is cell-based. The note with it: for IC50: Rattus norvegicus, L6; for Activity: rat, l6.
Data set [4] can be described thus: Selectivity index, ratio of IC50 for rat L6 cells to IC50 for Leishmania donovani MHOM/ET/67/L82. The note with it: read-out: Ratio IC50. The class given is toxicity, cell-based.
The test system of data set [5] is Leishmania donovani. In words: Antiparasitic activity against Leishmania donovani amastigote in mouse peritoneal macrophages assessed as reduction of parasite burden at 10 ug/mL after 96 hrs. Type of data set: functional, organism-based.

As for `O=C(Nc1c(O)cccc1-c1nc2c(C(=O)O)cccc2o1)c1ncccc1O`, the inhibition at 4.8 µg/mL was determined as 100% with Leishmania donovani [1], 96% in the data set with Trypanosoma cruzi and 97% in the data set on Plasmodium falciparum. In addition, in the data set with Leishmania donovani [2], the inhibition at 0.8 µg/mL was 100%. For the same molecule, the results for the IC50 in the data set with Leishmania donovani [3] and in the data set on L6 were 80 nM and 14.2 µM, respectively. Moreover, the selectivity ratio in data set [4] is 185.
As to `O=C(Nc1c(O)cccc1-c1nc2c(C(=O)O)cccc2o1)c1cc(-c2ccccc2)on1`, the IC50 in the data set with Leishmania donovani [3] was determined as 930 nM; in the data set with L6 it was 141 µM. Besides, the selectivity ratio in data set [4] was found to be 152. The result in the data set with Leishmania donovani [5] was inactive.
In the case of `O=C(Nc1c(O)cccc1-c1nc2c(C(=O)O)cccc2o1)c1cc2ccccc2[nH]1`, the IC50 is 680 nM in the data set on Leishmania donovani [3] and 212 µM with L6. In addition, the selectivity ratio in data set [4] was 312. Further, the result in the data set on Leishmania donovani [5] was inactive.
`O=C(Nc1c(O)cccc1-c1nc2c(C(=O)O)cccc2o1)c1cccnc1`: the figures for the IC50 in the data set on Leishmania donovani [3] and in the data set with L6 were 4360 nM and 240 µM, respectively. In addition, in data set [4], the selectivity ratio amounted to 55.
As to `O=C(Nc1c(O)cccc1-c1nc2c(C(=O)O)cccc2o1)c1cnccn1`, the IC50 with Leishmania donovani [3] was determined as 510 nM; with L6, 94.4 µM. The selectivity ratio in data set [4] came out at 185. Besides, the outcome with Leishmania donovani [5] was inactive.
As for `Cc1cc(C(=O)Nc2c(O)cccc2-c2nc3c(C(=O)O)cccc3o2)no1`, the inhibition at 0.8 µg/mL with Leishmania donovani [2] is below 30%. The Activity result in the data set on L6 is listed as “Not Traceable”.
In the case of `O=C(Nc1c(O)cccc1-c1nc2c(C(=O)O)cccc2o1)c1ncccc1F`, the figures for the IC50 with Leishmania donovani [3] and with L6 were 520 nM and 204 µM, respectively. Further, the selectivity ratio in data set [4] turned out to be 392. Also, the result in the data set with Leishmania donovani [5] was inactive.
As to `COc1cccc(-c2nc3c(C(=O)O)cccc3o2)c1NC(=O)c1cc2ccccc2[nH]1`, the IC50 stood at 3070 nM in the data set with Leishmania donovani [3] and 211 µM with L6. Also, the selectivity ratio in data set [4] amounted to 69.
With `COc1cccc(-c2nc3c(C(=O)O)cccc3o2)c1NC(=O)c1cccnc1Cl`, in the data set with Leishmania donovani [2], the inhibition at 0.8 µg/mL was below 30%. In addition, the Activity result in the data set with L6 is “Not Traceable”.
As for `O=C(Nc1c(O)cccc1-c1nc2c(C(=O)O)cccc2o1)c1ccccc1O`, the results for the IC50 in the data set on Leishmania donovani [3] and in the data set on L6 were 850 nM and 85.1 µM, respectively. Also, the selectivity ratio in data set [4] came out at 100. Also, the result in the data set on Leishmania donovani [5] was inactive.
For the molecule `O=C(Nc1c(O)cccc1-c1nc2c(C(=O)O)cccc2o1)c1ccccc1`, the half-maximal inhibitory concentration (IC50) in the data set on Leishmania donovani [3] is 1730 nM; in the data set on L6 it was above 240 µM. In data set [4], the selectivity ratio was above 138.
Take `O=C(Nc1c(O)cccc1-c1nc2c(C(=O)O)cccc2o1)c1cccc(Cl)c1`: the IC50 amounted to 1930 nM in the data set with Leishmania donovani [3] and 143 µM with L6. The selectivity ratio in data set [4] amounted to 74.
In the data set with L6, `CCCCCCCCCCCCCCCCOP(=O)([O-])OCC[N+](C)(C)C` [MILTEFOSINE] gave a concentration for half-maximal inhibition (IC50) of 147 µM. Also, the selectivity ratio in data set [4] is 565.
In the case of `O=C(Nc1c(O)cccc1-c1nc2c(C(=O)O)cccc2o1)c1ccc(F)c(F)c1F`, the IC50 with Leishmania donovani [3] stood at 1900 nM; in the data set on L6, 210 µM. Further, the selectivity ratio in data set [4] is 111.
On the same counts, the results for `O=C(Nc1c(O)cccc1-c1nc2c(C(=O)O)cccc2o1)c1cc(-c2ccccc2)nc2ccccc12` are 1170 nM, 108 µM and 92.
Take `O=C(Nc1c(O)cccc1-c1nc2c(C(=O)O)cccc2o1)c1ccccn1`: the half-maximal inhibitory concentration (IC50) with Leishmania donovani [3] came to 310 nM; in the data set on L6, 30.6 µM. The selectivity ratio in data set [4] turned out to be 99. For the same molecule, in the data set on Leishmania donovani [5], the result was inactive.
Turning to `O=C(Nc1ccccc1-c1nc2c(C(=O)O)cccc2o1)c1ccccc1`, the figures for the IC50 in the data set on Leishmania donovani [3] and with L6 were 960 nM and 114 µM, respectively. Further, in data set [4], the selectivity ratio was 118. In addition, the result in the data set on Leishmania donovani [5] was inactive.
As for `O=C(Nc1c(O)cccc1-c1nc2c(C(=O)O)cccc2o1)c1cccnc1Cl`, in the data set on Leishmania donovani [2], the inhibition at 0.8 µg/mL is below 30%. For the same molecule, in the data set with L6, the Activity result is “Not Traceable”.
In turn, `O=C(Nc1c(O)cccc1-c1nc2c(C(=O)O)cccc2o1)c1cc(O)c(O)c(O)c1` had an inhibition at 0.8 µg/mL with Leishmania donovani [2] below 30%. Also, the Activity result in the data set with L6 is given as “Not Traceable”.
